# High-throughput results from PubChem.
# Only some compounds are listed: those with a hit (about 0.4% of all), similar ones and a draw of the others.
# ERp5 inh = ERp5 (human) disulfide isomerase inhibition; ERp5 insulin aggregation, absorbance 650 nm, 90 min; hit rate 0.05% among 350,000; Q15084; inhibition, % at 9.99 µM;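 active = mean replicate inhibition above about 25%, with every replicate also reaching it, limit read from the data, passing the limit was not always enough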
# Target sequence (Q15084 whole entry, looked up): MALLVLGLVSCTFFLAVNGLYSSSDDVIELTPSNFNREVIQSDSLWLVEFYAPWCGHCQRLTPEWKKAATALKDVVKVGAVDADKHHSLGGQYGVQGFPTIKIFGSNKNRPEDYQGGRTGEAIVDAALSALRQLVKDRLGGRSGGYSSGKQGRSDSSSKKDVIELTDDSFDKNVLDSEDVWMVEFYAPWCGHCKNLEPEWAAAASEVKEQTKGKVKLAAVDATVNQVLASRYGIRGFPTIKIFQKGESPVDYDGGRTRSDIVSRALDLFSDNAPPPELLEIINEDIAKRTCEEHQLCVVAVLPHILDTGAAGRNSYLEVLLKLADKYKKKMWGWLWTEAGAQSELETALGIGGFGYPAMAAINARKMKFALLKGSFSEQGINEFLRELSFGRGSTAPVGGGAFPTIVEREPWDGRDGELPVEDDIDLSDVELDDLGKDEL
# Tb MetRS inh = blocks T. brucei methionyl-tRNA synthetase activity. AID 624268. hit rate 0.4% among 360,000. inhibition, % at 11.9 µM. purified T. brucei MetRS, ATP depletion, Kinase-Glo luminescence;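 active = inhibition above a per-plate cutoff of the control wells' mean inhibition plus 3 SD, cut at about 5.5% in these data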;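 also: 0% = DMSO wells median and 100% = median of wells with control inhibitor compound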
#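 System: purified T. brucei MetRS enzyme / Detection: Kinase-Glo luciferase luminescence reporting remaining unconsumed ATP / Medium: HEPES buffer with MgCl2, KCl, DTT, spermine, BSA, pyrophosphatase / Replication: singlicate, one well per compound / Evaluation: percent inhibition relative to median high and low control wells / Schedule: 2 h aminoacylation at 25 °C after 15 min preincubation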
# PDI turbidity = blocks human protein disulfide isomerase activity; P07237; PDI insulin aggregation turbidity, A650, 90 min; inhibition, % at 10 µM; hit rate 0.052% among 350,000; AID 588391;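 active = mean inhibition across replicates of 30% or more, whatever share of single replicates reach that level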
# TbMetRS confirm = confirmation of Trypanosoma brucei MetRS inhibitors; shares compounds with Tb MetRS inh; T. brucei MetRS enzyme, luminescence (ATP depletion); inhibition, % at 11.9 µM; hit rate 93% among 1,400; AID 624412; in the data active = inhibition above about 7%
# Jurkat cytotox = kills Jurkat cells in T. brucei MetRS counterscreen; shares compounds with Tb MetRS inh; hit rate 12% among 1,400; inhibition, % at 8.3 µM; AID 624413; Jurkat cells viability, ATP luminescence; in the data active = inhibition above about 15%;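 also: 0% = vehicle and 100% = reference inhibitor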
# TbMetRS FP orth = inhibits T. brucei methionyl tRNA synthetase in orthogonal FP test; shares compounds with Tb MetRS inh; purified T. brucei MetRS, fluorescence polarization; inhibition, % at 11.9 µM; hit rate 44% among 1,400; AID 651607; in the data active = inhibition above about 17%;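 also: 0% = vehicle wells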
# * = called active by the depositor; x = not tested or not shown.
SMILES,ERp5 inh,Tb MetRS inh,PDI turbidity,TbMetRS confirm,Jurkat cytotox,TbMetRS FP orth
Cc1ccc(S(=O)(=O)Nc2ccc3c(c2)C(=O)N([C@H](C)CO)C[C@H](C)[C@@H](CN(C)S(C)(=O)=O)OCCCC[C@H](C)O3)cc1,0.5,x,x,x,x,x
CCOc1ccc2[nH]c3c(NCCC(C)C)ncnc3c2c1,-1.9,2.4,5.3,x,x,x
O=C(Cc1cccc(NC(=O)C2CCCN(C(=O)C3CC3)C2)c1)Nc1cccc(C(=O)N2CCCCC2)c1 (configuration not stated),2.4,0.6,5.4,x,x,x
CC(C)NC(=O)N(C)C[C@@H]1Oc2cc(Br)ccc2S(=O)(=O)N([C@@H](C)CO)C[C@@H]1C,0.3,x,x,x,x,x
O=C(Cn1c(/C=C/c2ccccc2)nc2ccccc21)Nc1ccc(F)cc1,x,32.1*,3.8,55.2*,7.7,39.5*
Cc1noc(C)c1S(=O)(=O)Nc1ccc2c(c1)C(=O)N([C@H](C)CO)C[C@@H](C)[C@H](CN(C)C(=O)Nc1ccc(F)cc1)OCCCC[C@H](C)O2,2.5,x,x,x,x,x
Cc1ccc(Cc2nc3ccccc3[nH]2)cc1,0.0,3.0,-27.7,x,x,x
Nc1n[nH]c(N)c1N=Nc1ccc(Cl)cc1Cl,1.4,9.7*,-11.3,22.2*,19.2*,35.9*
O=C(NCc1nc2ccccc2[nH]1)C1=C[C@@H](c2ccc(C(F)(F)F)cc2)C[C@@H](OCCCCO)O1,4.7,31.7*,5.1,67.8*,9.2,34.5*
c1ccc(CN2C3=NCCN3c3ccccc32)cc1,x,0.6,12.9,x,x,x
O=C(NCc1ccccc1)C1=C[C@H](c2ccc(C(F)(F)F)cc2)C[C@H](OCCCCO)O1,-0.3,0.2,4.8,x,x,x
CC(C)NC(=O)N(C)C[C@H]1Oc2c(NC(=O)c3cnccn3)cccc2C(=O)N([C@H](C)CO)C[C@@H]1C,-1.6,x,x,x,x,x
Cc1cc(Cl)ccc1OCCCC(=O)NCCc1nnc2ccccn12,-0.8,7.2*,-1.0,13.8*,-4.0,5.4
CN1CCN(C(=O)C[C@@H]2CC[C@@H]3[C@H](COC[C@H](O)CN3Cc3ccc(Oc4ccccc4)cc3)O2)CC1,-7.4,x,x,x,x,x
Clc1ccc(OCc2nc(-c3ccccn3)no2)c(Br)c1,0.5,5.8*,-2.6,6.5*,7.9,8.4
O=C(NCc1nc2ccccc2[nH]1)C1=C[C@H](c2ccccc2)C[C@H](OCCCCO)O1,2.7,39.1*,1.3,73.5*,-5.0,45.5*
CCOC(=O)C(/C=C(\C#N)C(=O)OCC)=C(/N)N1CCN(c2c(C)cccc2C)CC1,x,0.1,12.6,x,x,x
O=C(N[C@@H]1CC[C@H](CCNS(=O)(=O)c2cccc(Cl)c2)O[C@@H]1CO)c1ccncc1,3.0,x,x,x,x,x
O=C(NCc1ccc2c(c1)OCO2)c1ccc(COc2cc(Cl)ccc2Cl)o1,x,8.1*,-4.0,15.2*,-2.3,9.7
CSc1nnc([C@H](Cc2c[nH]c3ccccc23)NC(=O)OC(C)(C)C)o1,-8.0,0.1,27.6,x,x,x
CCC1(CC)C(=O)N(C)C(=O)NC1=NCc1ccccc1,x,-1.0,3.2,x,x,x
COc1ccc(S(=O)(=O)Nc2ccc3c(c2)C(=O)N([C@@H](C)CO)C[C@H](C)[C@H](CN(C)S(=O)(=O)c2ccccc2)OCCCC[C@H](C)O3)cc1,6.9,x,x,x,x,x
CCCc1nc2ccccc2[nH]1,x,-0.5,-1.9,x,x,x
CCN1CCCC1CNc1ncnc2c1[nH]c1ccc(Cl)cc12 (configuration not stated),x,37.9*,0.6,59.2*,1.8,36.0*
Cc1scc(C(=O)N2CCN(S(C)(=O)=O)CC2)c1-c1ccccc1,x,24.2*,12.3,3.8,2.2,-2.6
SMILES,ERp5 inh,Tb MetRS inh,PDI turbidity,TbMetRS confirm,Jurkat cytotox,TbMetRS FP orth
COc1ccc(O)c(/C=N/Nc2nc3ccccc3[nH]2)c1,-3.1,-0.4,-3.3,x,x,x
C[C@H](O)[C@@H]1CN2CCc3c([nH]c4ccccc34)[C@@H]2C[C@@H]1N(C)Cc1cc(Cl)cc(Cl)c1,-1.7,33.6*,9.1,70.7*,-0.3,37.2*
CCc1cccc(NC(=O)Cn2cc3c(n2)CCCC3)c1,0.3,0.0,x,x,x,x
COc1cccc(/C=N/Nc2nc3ccccc3[nH]2)c1O,-3.2,8.8*,-0.9,10.4*,95.8*,7.3
O=C(Cc1ccc(Br)cc1)Nc1cccc(S(=O)(=O)N2CCOCC2)c1,-4.3,54.7*,8.7,76.2*,7.5,57.5*
CCCCNC(=O)c1ccc(C#CC(C)(C)C)c(OC(C)=O)c1,1.9,x,x,x,x,x
c1ccc2[nH]c(CCCCc3nc4ccccc4[nH]3)nc2c1,1.6,6.4*,1.6,16.3*,0.9,11.8
COc1cccc(CN=C2Nc3ccccc3CS2)c1,-0.5,6.1*,5.4,10.7*,13.3,3.2
COc1ccccc1-c1ccc(C2[C@H]3CNC[C@@H]2N3S(=O)(=O)c2ccccc2OC)cc1 (some centres not stated),0.1,x,x,x,x,x
COc1ccc(NC(=O)N(C)C[C@H]2OCCCC[C@H](C)Oc3ccc(NC(=O)Nc4ccc(F)cc4)cc3C(=O)N([C@H](C)CO)C[C@@H]2C)cc1,-3.9,x,x,x,x,x
O=C(Nc1nccs1)[C@@H]1CCCN1C(=O)c1cccs1,5.8,-0.6,4.2,x,x,x
CCCNC(=O)N1C[C@H](C)[C@H](OC)CN(C)C(=O)c2ccc(NC(=O)C3CCC3)cc2OC[C@@H]1C,-4.6,x,x,x,x,x
COc1ccccc1/C=N/NC(=O)C(=O)N1CCN(c2ccccc2OC)CC1,x,0.0,12.7,x,x,x
COc1ccc(OC)c(NC(=O)NNC(=O)c2cc3occc3[nH]2)c1,-2.5,9.2*,8.2,x,x,x
[N-]=[N+]=NCc1ccccc1C[C@]1(C(=O)NCCN2CCOCC2)COC(c2ccc(OCCCO)cc2)=N1,-3.3,x,x,x,x,x
O=C(C[C@H]1CC[C@@H](NC(=O)C2CC2)[C@H](CO)O1)NCc1ccncc1,0.6,x,x,x,x,x
COc1cccc(C2=NNC(=NCc3ccccc3)SC2)c1,4.6,0.5,-3.1,x,x,x
Cc1ccc2[nH]c3c(NCCN4CCOCC4)ncnc3c2c1,x,11.1*,3.1,22.3*,4.0,8.3
COc1cc(/C=N/Nc2nc3ccccc3[nH]2)cc(OC)c1O,x,8.5*,-0.1,14.4*,30.4*,32.6*
CSc1nc2ccccc2n1CC(=O)Nc1ccccc1,x,0.1,17.7,x,x,x
COc1ccc(CCNC(=O)c2ccc(-c3ccc([N+](=O)[O-])cc3Cl)o2)cc1OC,3.5,5.7*,-2.5,8.7*,31.7*,19.1*
O=C(O)CC1S/C(=N/N=C/c2ccc(-c3ccc(Cl)c([N+](=O)[O-])c3)o2)NC1=O (configuration not stated),5.6,1.1,2.2,x,x,x
COc1ccccc1CNC(=O)C[C@@H]1C[C@@H]2c3cc(NC(=O)NC4CCCC4)ccc3O[C@@H]2[C@H](CO)O1,1.7,x,x,x,x,x
C[C@H](CO)N1C[C@H](C)[C@H](CN(C)Cc2ccc(C(=O)O)cc2)Oc2ccc(NC(=O)Cc3ccccc3)cc2C1=O,4.0,x,x,x,x,x
COc1ccccc1NS(=O)(=O)c1ccc(C(=O)N2CCN(c3ccccn3)CC2)cc1,26.9*,-0.4,-5.3,x,x,x
